Experiments:
Mus musculus [1] = experiment: Antitumor activity against ip implanted P388 leukemia in mouse after ip administration of 30 mg/kg for 5 days expressed as increase in mean life span; assay type: functional; conditions: 120 h, route intraperitoneal
Summary of the method: (§1)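 Saline-dissolved drug was given ip daily for 5 consecutive days, beginning 24 h post-transplant. ILS % was calculated from treated vs control mean survival time over an 80-day observation period.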

Mus musculus [2] = experiment: Antitumor activity against ip implanted syngeneic L1210 leukemia in mouse after ip administration of 60 mg/kg for 5 days expressed as increase in mean life span; assay type: functional; conditions: 120 h, route intraperitoneal
Summary of the method: (§2)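 Drug was dissolved in 0.9% NaCl, diluted just before use and given ip once daily for 5 consecutive days, starting 24 h after transplant. ILS % = mean survival time of treated vs control mice, observed for 80 days.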

Mus musculus [3] = experiment: Number of survivors out of 6 ip implanted L1210 leukemia mouse, tested after 80 days at 30 mg/kg; assay type: functional; conditions: route intraperitoneal
Summary of the method: (§3)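 Female BDF1 mice implanted ip with ascitic fluid holding 10^5 L1210 cells. Saline-dissolved drug given ip daily on days 1-5, starting 24 h after implant. Six mice per dose group, followed 80 days. Survivors/total counted at day 80; ILS % from mean survival time vs controls.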

Mus musculus [4] = experiment: Antitumor activity against ip implanted P388 leukemia in mouse after ip administration of 1.25 mg/kg for 5 days expressed as increase in mean life span; assay type: functional; conditions: 120 h, route intraperitoneal; summary of the method: as §1
Mus musculus [5] = experiment: Antitumor activity against ip implanted P388 leukemia in mouse after ip administration of 5 mg/kg for 5 days expressed as increase in mean life span; assay type: functional; conditions: 120 h, route intraperitoneal; summary of the method: as §1
Mus musculus [6] = experiment: Number of survivors out of 6 ip implanted P388 leukemia in mouse after ip administration of 80 mg/kg after 80 days; assay type: functional; conditions: route intraperitoneal
Summary of the method: (§4)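 P388 leukemia, 10^6 ascitic cells implanted ip in female BDF1 mice. Drug in saline given ip for 5 consecutive days from 24 h after transplant. Groups of six per dose level. Survivors/total recorded at the 80-day end of observation; ILS % from treated/control mean survival time.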

Mus musculus [7] = experiment: Antitumor activity against ip implanted P388 leukemia in mouse after ip administration of 10 mg/kg for 5 days expressed as increase in mean life span; assay type: functional; conditions: 120 h, route intraperitoneal; summary of the method: as §1
Mus musculus [8] = experiment: Effect on ip implanted syngeneic B16 melanoma by ip administration of 30 mg/kg for 9 days measured as increase in mean life span; conditions: 216 h
Mus musculus [9] = experiment: Effect on ip implanted syngeneic B16 melanoma by ip administration of 20 mg/kg for 9 days measured as increase in mean life span; conditions: 216 h
Mus musculus [10] = experiment: Antitumor activity against ip implanted L1210 leukemia in mouse after ip administration of 1.25 mg/kg for 5 days expressed as increase in mean life span; assay type: functional; conditions: 120 h, route intraperitoneal; summary of the method: as §2
Mus musculus [11] = experiment: Number of survivors out of 6 ip implanted P388 leukemia in mouse after ip administration of 40 mg/kg after 80 days; assay type: functional; conditions: route intraperitoneal; summary of the method: as §4
Mus musculus [12] = experiment: Antitumor activity against ip implanted L1210 leukemia in mouse after iv administration of 2 mg/kg for 5 days expressed as increase in mean life span; conditions: 120 h
Mus musculus [13] = experiment: Antitumor activity against ip implanted P388 leukemia in mouse after ip administration of 40 mg/kg for 5 days expressed as increase in mean life span; assay type: functional; conditions: 120 h, route intraperitoneal; summary of the method: as §1
Mus musculus [14] = experiment: Inhibition of sc implanted syngeneic colon 38 carcinoma by ip administration at 60 mg/kg on 1, 3, 5, 7, 9 days measured as inhibition ratio; assay type: functional; conditions: route subcutaneous
Summary of the method: (§5)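 Tumor homogenate (70 mg) implanted into the axillary region of female BDF1 mice. Drug dissolved in 0.9% NaCl and diluted with saline just before use, then given ip on days 1, 3, 5, 7 and 9. Tumor length and width were measured by caliper on day 20 after inoculation and converted to estimated weight. Result reported as treated vs control tumor weight, T/C %.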

Mus musculus [15] = experiment: Antitumor activity against ip implanted L1210 leukemia in mouse after ip administration of 40 mg/kg for 5 days expressed as increase in mean life span; assay type: functional; conditions: 120 h, route intraperitoneal; summary of the method: as §2
Mus musculus [16] = experiment: Number of survivors out of 6 ip implanted P388 leukemia in mouse after ip administration of 10 mg/kg after 80 days; assay type: functional; conditions: route intraperitoneal; summary of the method: as §4
Mus musculus [17] = experiment: Effect on ip implanted syngeneic B16 melanoma by ip administration for 9 days at 10 mg/kg was measured as increase in mean life span; conditions: 216 h
Mus musculus [18] = experiment: Effect on ip implanted syngeneic B16 melanoma by ip administration for 9 days at 5 mg/kg was measured as increase in mean life span; conditions: 216 h
Mus musculus [19] = experiment: Number of survivors out of 6 ip implanted L1210 leukemia in mouse after ip administration of 40 mg/kg after 80 days; assay type: functional; conditions: route intraperitoneal; summary of the method: as §3
Mus musculus [20] = experiment: Antitumor activity against ip implanted L1210 leukemia in mouse after ip administration of 20 mg/kg for 5 days expressed as increase in mean life span; assay type: functional; conditions: 120 h, route intraperitoneal; summary of the method: as §2
Mus musculus [21] = experiment: Number of survivors out of 6 ip implanted L1210 leukemia in mouse after ip administration of 80 mg/kg after 80 days; assay type: functional; conditions: route intraperitoneal; summary of the method: as §3
Mus musculus [22] = experiment: Inhibition of sc implanted syngeneic colon 38 carcinoma by ip administration at 30 mg/kg on 1, 3, 5, 7, 9 days measured as inhibition ratio; assay type: functional; conditions: route intraperitoneal; summary of the method: as §5
Mus musculus [23] = experiment: Antitumor activity against ip implanted L1210 leukemia in mouse after ip administration of 5 mg/kg for 5 days expressed as increase in mean life span; assay type: functional; conditions: Mus musculus, L1210, ip, 120 h, route intraperitoneal; summary of the method: as §2
Mus musculus [24] = experiment: Antitumor activity against ip implanted P388 leukemia in mouse after iv administration of 8 mg/kg for 5 days expressed as increase in mean life span; conditions: 120 h
Mus musculus [25] = experiment: Antitumor activity against ip implanted L1210 leukemia in mouse after ip administration of 30 mg/kg for 5 days expressed as increase in mean life span; assay type: functional; conditions: route intraperitoneal; summary of the method: as §2
Mus musculus [26] = experiment: Antitumor activity against ip implanted P388 leukemia in mouse after ip administration of 20 mg/kg for 5 days expressed as increase in mean life span; assay type: functional; conditions: 120 h, route intraperitoneal; summary of the method: as §1
Mus musculus [27] = experiment: Antitumor activity against ip implanted P388 leukemia in mouse after ip administration of 80 mg/kg for 5 days expressed as increase in mean life span; assay type: functional; conditions: 120 h, route intraperitoneal; summary of the method: as §1
Mus musculus [28] = experiment: Antitumor activity against ip implanted L1210 leukemia in mouse after iv administration of 4 mg/kg for 5 days expressed as increase in mean life span; conditions: 120 h
Mus musculus [29] = experiment: Inhibition of sc implanted syngeneic colon 38 carcinoma by ip administration at 80 mg/kg on 1, 3, 5, 7, 9 days measured as inhibition ratio; assay type: functional; conditions: route subcutaneous; summary of the method: as §5
Mus musculus [30] = experiment: Number of survivors out of 6 ip implanted L1210 leukemia in mouse after ip administration of 20 mg/kg after 80 days; assay type: functional; conditions: route intraperitoneal; summary of the method: as §3
Mus musculus [31] = experiment: Antitumor activity against ip implanted L1210 leukemia in mouse after ip administration of 10 mg/kg for 5 days expressed as increase in mean life span; assay type: functional; conditions: Mus musculus, L1210, ip, 120 h, route intraperitoneal; summary of the method: as §2
Mus musculus [32] = experiment: Antitumor activity against ip implanted P388 leukemia in mouse after iv administration of 4 mg/kg for 5 days expressed as increase in mean life span; conditions: 120 h
Mus musculus [33] = experiment: Number of survivors out of 6 ip implanted P388 leukemia in mouse after ip administration of 20 mg/kg after 80 days; assay type: functional; conditions: route intraperitoneal; summary of the method: as §4
Mus musculus [34] = experiment: Inhibition of sc implanted syngeneic colon 38 carcinoma by ip administration at 40 mg/kg on 1, 3, 5, 7, 9 days measured as inhibition ratio; assay type: functional; conditions: route subcutaneous; summary of the method: as §5
Mus musculus [35] = experiment: Number of survivors out of 6 ip implanted L1210 leukemia in mouse after ip administration of 10 mg/kg after 80 days; assay type: functional; conditions: route intraperitoneal; summary of the method: as §3
Mus musculus [36] = experiment: Number of survivors out of 6 ip implanted P388 leukemia in mouse after ip administration of 5 mg/kg after 80 days; assay type: functional; conditions: route intraperitoneal; summary of the method: as §4
Mus musculus [37] = experiment: Inhibition of sc implanted syngeneic colon 38 carcinoma by ip administration at 20 mg/kg on 1, 3, 5, 7, 9 days measured as inhibition ratio; assay type: functional; conditions: route subcutaneous; summary of the method: as §5

| Compound | ILS at 1.25 mg/kg (Mus musculus [4]) [%] | ILS at 5 mg/kg (Mus musculus [5]) [%] | ILS at 10 mg/kg (Mus musculus [7]) [%] | ILS at 20 mg/kg (Mus musculus [9]) [%] | ILS at 1.25 mg/kg (Mus musculus [10]) [%] | Cures (Mus musculus [11]) | ILS at 40 mg/kg (Mus musculus [13]) [%] | ILS at 40 mg/kg (Mus musculus [15]) [%] | Cures (Mus musculus [16]) | ILS at 10 mg/kg (Mus musculus [17]) [%] | ILS at 5 mg/kg (Mus musculus [18]) [%] | Cures (Mus musculus [19]) | ILS at 20 mg/kg (Mus musculus [20]) [%] | T/C (Mus musculus [22]) [%] | ILS at 5 mg/kg (Mus musculus [23]) [%] | ILS at 20 mg/kg (Mus musculus [26]) [%] | Cures (Mus musculus [30]) | ILS at 10 mg/kg (Mus musculus [31]) [%] | Cures (Mus musculus [33]) | T/C (Mus musculus [34]) [%] | also measured |
| --- | --- | --- | --- | --- | --- | --- | --- | --- | --- | --- | --- | --- | --- | --- | --- | --- | --- | --- | --- | --- | --- |
| Cc1c2ccncc2c(C)c2c1[nH]c1ccc(O)cc12 | – | – | – | – | – | – | – | – | – | – | – | – | – | – | – | – | – | – | – | – | ILS at 30 mg/kg (Mus musculus [1]): 91%; ILS at 60 mg/kg (Mus musculus [2]): 79% |
| Cc1c2cc[n+]([C@H]3O[C@@H](C)[C@@H](O)[C@@H](O)[C@@H]3O)cc2c(C)c2c1[nH]c1ccc(O)cc12.[Br-] (stereo in doubt; 56) | 85 | 109 | > 341 | 81 | 56 | 6 | > 789 | > 712 | 2 | 62 | 50 | 4 | > 248 | 52 | 67 | > 677 | 1 | 107 | 5 | 19 | Cures (Mus musculus [3]; 30 mg/kg): 4; Cures (Mus musculus [6]): 4; ILS at 30 mg/kg (Mus musculus [8]): 58%; ILS at 2 mg/kg (Mus musculus [12]): 9%; T/C (Mus musculus [14]): 3%; Cures (Mus musculus [21]): 6; ILS at 8 mg/kg (Mus musculus [24]): 76%; ILS (Mus musculus [25]; 30 mg/kg): >693%; ILS at 80 mg/kg (Mus musculus [27]): > 513%; ILS at 4 mg/kg (Mus musculus [28]): 38%; T/C (Mus musculus [29]): 2%; ILS at 4 mg/kg (Mus musculus [32]): 63% |
| Cc1c2cc[n+]([C@@H]3OC[C@@H](O)[C@H](O)[C@@H]3O)cc2c(C)c2c1[nH]c1ccc(O)cc12.[Cl-] | 87 | > 212 | > 369 | 87 | 46 | 4 | > 526 | > 668 | 2 | 61 | 41 | 4 | > 249 | 18 | 68 | > 585 | 1 | > 238 | 4 | 5 | Cures (Mus musculus [3]): 5; ILS at 30 mg/kg (Mus musculus [25]; Mus musculus, L1210, ip, 120 h): > 786%; Cures (Mus musculus [35]): 1; Cures (Mus musculus [36]): 1; T/C (Mus musculus [37]): 37% |

Reference: ChEMBL document CHEMBL1124260, “Synthesis and antitumor activity of quaternary ellipticine glycosides, a series of novel and highly active antitumor agents” (1988)
